Laboratory results reported in PubChem BioAssay AID504383 (The Scripps Research Institute Molecular Screening Center, 2011).
Out of some 2,500 compounds screened, about 1,200 (48%) were called active. So high a share suggests a set chosen from earlier hits. Some of the results follow. A number with no mark means an inactive call.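 The calls were made as follows: active = mean activation above the low control average plus 3 SD, as set in the primary screen (cut at about 12% in these data); inactive = the rest.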

The compounds below were run against Troponin I, cardiac muscle (Homo sapiens) + Troponin T, cardiac muscle (Homo sapiens) + Troponin C, slow skeletal and cardiac muscles (Homo sapiens) (UniProt P19429+P45379+P63316) (assay: cardiac RTF calcium sensitivity activators, confirmation, biochemical, IANBD-TnC fluorescence, triplicate (AID 504383;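 also: 0% = DMSO at 0.472 mM calcium and 100% = DMSO at 2.9 mM calcium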)). Details: IANBD-labeled cardiac RTF, Ca2+ sensitivity fluorescence; at 7.2 µM; hits give high values; scaled from EC20 to saturating calcium; tested at EC20 calcium, 0.472 mM.
In short: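 Material: labelled regulated thin filaments; Reagent: 0.472 mM calcium; Incubation: 15 min compound incubation with filaments at 25 °C; Detection: filament fluorescence intensity; Evaluation: fluorescence increase normalised to calcium controls; Benchmarks: low control EC20 calcium, high control EC100 calcium.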
`O=C(CCSc1ccccc1)N1CCN(C(=O)c2ccco2)CC1` was tested, and the activation was 135% (active). `CC1(C)CC(=O)C(C=Nc2cc(C(=O)c3ccccc3)ccc2N)=C(O)C1` was tested, and the activation was 32% (active). `Cc1ccc2c(CN3CCCc4ccccc43)cc(=O)oc2c1C` was tested, and the activation was -0.53%. With `CCCCC1OC23CCCCC2C(C#N)(C#N)C1(C#N)C(=N)O3` (stereo not given) the activation was 13% (active). In the case of `CCC/C(C#Cc1ccc(N(C)C)cc1)=C1/c2ccccc2C(=O)N1c1ccccc1`, the activation is reported as 94.7% (active). `CC1=C(C)CC(C(=O)NNC(=O)c2cccc(Cl)c2)C(C(=O)O)C1` (stereo not given) was tested, and the activation was 10.7%. With `Cc1ccc(Cl)c2c(N=Nc3ccccc3)c(O)[nH]c12` the activation was 14.7% (active). In the case of `Cc1ccc(SCC(=O)OCC(=O)NCc2cccs2)cc1`, the activation is reported as 12.8% (active). `CCN(CC)c1ccc(/C=C/C(=O)C2C(=O)C=C(C)OC2=O)cc1` (stereo not given) was tested, and the activation was 3.69%. `COc1ccc(-c2nc(/C=C3\C(C)=Nc4ccccc43)c(O)o2)cc1` was tested, and the activation was 12.1% (active). Work on `COc1cccc2c1OC1(C)CC2NC(=O)N1Cc1ccccc1` (stereo not given) yielded an activation of 10.4%. `CCOC(=O)/C(=C\C=C1/Sc2cc(OCC)c(OCC)cc2N1CC)C(C)=O` showed an activation of 8.28%. In the case of `Cc1nn(-c2ccccc2)c(Cl)c1C(=O)NC1CCCCC1`, the activation is reported as 20.7% (active). In the case of `CN(C)CCNC(=O)c1c(CSc2ccc(Cl)cc2)noc1C(=O)NCc1ccccc1`, the activation is reported as 13.1% (active). `CN1C(=O)NC(c2ccccc2[N+](=O)[O-])C2=C1CCCC2=O` (stereo not given) was tested, and the activation was 14.6% (active). For `Cc1cc[n+](-c2[nH]c(=O)sc2/C=N/NC([S-])=Nc2ccccc2)cc1C`, the activation was 6.12%. In the case of `Cc1cc2c(cc1S(=O)(=O)CCC(=O)NCCc1ccccc1)OCC(=O)N2`, the activation is reported as 32.7% (active). In the case of `O=C(O)c1ccc(O)c(O)c1`, the activation is reported as 7.5%. For `CC1(C)CC(=O)c2sc(NC(=O)Cc3cccs3)nc2C1`, the activation was 4.44%. `COc1cc(CCCN2C(=S)NC[C@@H]2CC2CCCCC2)cc(OC)c1OC` was tested, and the activation was 88.2% (active). For `Cc1c(C=O)c2ccccn2c1C(=O)c1cccs1`, the activation was 6.64%. In the case of `COC1C(CO)OC(n2c3c(Cl)cccc3c3c4c(c5c6cccc(Cl)c6[nH]c5c32)C(=O)NC4=O)C(O)C1O` (stereo not given), the activation is reported as 2.74%. With `CC(C)CC1=NN2C(=N)/C(=C\c3coc4ccccc4c3=O)C(=O)N=C2S1` the activation was 13.7% (active). `C=CCn1c(=O)/c(=C/c2cc(OC)c(OC)c(OC)c2)s/c1=C(/C#N)c1nc2ccccc2n1C` gave an activation of 8.61%. In the case of `Cc1cccc(NC(=O)CN2C(=O)N/C(=C/c3ccc(C)s3)C2=O)c1`, the activation is reported as 12.8% (active). For `O=C1NC(c2ccco2)Nc2sc3c(c21)CCN(Cc1ccccc1)C3` (stereo not given), the activation was 11.7% (active). For `Cc1ccc2c(c1)[C@H]1[C@H](CO2)[C@H](c2ccccc2)[C@]2(C)C(=O)N(Cc3ccc(F)cc3)CC(=O)N12`, the activation was 4.21%. `O=C(NCc1ccc(OC(F)(F)F)cc1)c1cccc2c1C(=O)c1ccc(N3CCCCC3)cc1S2(=O)=O` was tested, and the activation was 17.5% (active). Work on `Cc1ccccc1N1C(=O)c2cccc3c(N(C)CCO)ccc(c23)C1=O` yielded an activation of 11.1%. `COc1ccc(-c2nnc(SCC(=O)c3ccc[nH]3)n2-c2ccccc2)cc1` was tested, and the activation was 15.9% (active). In the case of `CC1(C)CC(=O)C2=C(C1)OC(N)=C(C#N)C21CCN(Cc2ccccc2)CC1`, the activation is reported as 12.4% (active). For `O=S(=O)(CCN(CCS(=O)(=O)C(F)(F)F)CC1CCCO1)C(F)(F)F` (stereo not given), the activation was 17.5% (active). For `Cc1cc(C)c2c(SC(C)C)nc(N)nc2n1`, the activation was 18.3% (active). With `Cc1cc(/C=C2/NC(=O)N(Cc3ccccc3F)C2=O)c(C)n1C` the activation was 25.1% (active). Compound `Cc1cc(=O)c2c([nH]1)c(C)cc1[nH]c(C)c(C)c12` has an activation of 9.89%. Work on `c1ccc2c(c1)CN1CCCC1=N2` yielded an activation of 3.94%. In the case of `O=C(COC(=O)C1CC2C=CC1C2)Nc1cccc(S(=O)(=O)N2CCCCCC2)c1` (stereo not given), the activation is reported as 5.75%. In the case of `CCc1ccccc1SCc1noc(C(=O)NCC2CCCO2)c1C(=O)O` (stereo not given), the activation is reported as 10.6%. In the case of `c1ccc2c(c1)CCCN2Cc1nnc2n1CCCCC2`, the activation is reported as 92% (active). With `O=[N+]([O-])c1ccc(N/N=C\c2ccccc2OCc2ccccc2)cc1` the activation was 19.2% (active). For `COc1cc(/C=C2\SC(=Nc3ccc(Cl)c(C(=O)O)c3)NC2=O)c(Br)c(Br)c1O`, the activation was 54% (active). `O=C(c1ccc(Cl)cc1)n1cnc2ccccc21` gave an activation of 7.26%. In the case of `N#C/C(=C\c1ccc(N2CCCCC2)o1)C(N)=O`, the activation is reported as 11.6% (active). `CCOC(=O)c1nc2cc3n(c(CC(C)C)c-2c1C)CC(C)=C3C` showed an activation of 1.31%. For `CC(C)CCN1C(=O)c2cccc3c(N)ccc(c23)C1=O`, the activation was 15.7% (active). With `Cc1cc(C)c(S(=O)(=O)Nc2ccc3[nH]c(=O)[nH]c3c2)c(C)c1` the activation was 21.2% (active). With `CCCN1C(=O)S/C(=C/c2ccc(N3CCOCC3)o2)C1=O` the activation was 94.3% (active). For `Cc1ccc(C2C3CN(C(C)C)CC=C3C(C#N)=C(N)C2(C#N)C#N)cc1` (stereo not given), the activation was 9.22%. Compound `COc1ccccc1C(=O)NNC(=O)CCCN1C(=O)/C(=C/c2cccs2)SC1=S` has an activation of 1.62%. `CC1=NN(c2ccc(Br)cc2)C(=O)/C1=C/c1ccc(-c2ccccc2C(=O)O)o1` gave an activation of 10.1%. With `COc1cc(C(=O)NCc2nnc(SCC(=O)Nc3ccc4c(c3)OCO4)o2)cc(OC)c1OC` the activation was 165% (active). With `CSc1nnc(N(CCC#N)CCC#N)s1` the activation was 35.1% (active). For `O=C(/C=C/c1ccccc1)N/C(=C/c1ccccc1)C(=O)NCCCO`, the activation was 9.8%. In the case of `CN(CC(=O)NCc1ccco1)S(=O)(=O)c1cccc2cccnc12`, the activation is reported as 32.8% (active). For `COc1ccc(C)cc1NC(=O)C12CCC(C)(C(=O)O1)C2(C)C` (stereo not given), the activation was 26.8% (active). In the case of `CCn1cc(Cl)c(C(=O)NNC(=O)CCn2cc([N+](=O)[O-])cn2)n1`, the activation is reported as 23.9% (active). With `Cc1cnc(C(=O)Nc2nnc(SCc3c(Cl)cccc3Cl)s2)cn1` the activation was 15% (active). `CCN1CCN(C2=CC3=CC(=C(C#N)C#N)CCC3CC2)CC1` (stereo not given) gave an activation of 0.71%. For `Cc1cccc(OCc2nn[nH]n2)c1C`, the activation was 9.03%. Compound `O=S(=O)(/C=C/c1ccccc1)N1CCc2ccccc2C1` has an activation of 11.1%. With `Nc1ccn([C@H]2C[C@H](O)[C@@H](CO)O2)c(=O)n1` the activation was 11.1%. In the case of `Cc1ccc(C2NC(=O)c3c(sc4c3CCN(C)C4)N2)s1` (stereo not given), the activation is reported as 5.94%. For `Cn1ncc(N=Cc2c(O)ccc3ccccc23)c1C(=O)Nc1cccc(Cl)c1`, the activation was 8.95%. With `COc1ccccc1CNc1cc(C)ccc1C` the activation was 1250% (active). Work on `Cc1ccc(CNC(=O)c2cccc3c2C(=O)c2ccc(N4CCCCC4)cc2S3(=O)=O)cc1` yielded an activation of 6.7%. `CCOC(=O)C1=C(COC(=O)c2ccc3ccccc3c2O)NC(=O)NC1C` (stereo not given) showed an activation of 6.83%. In the case of `O=C1c2cccc3c(N4CCCCC4)ccc(c23)C(=O)N1c1ccc(O)cc1`, the activation is reported as 10.7%. Compound `CCOC(=O)c1c(C(C)(C)C)oc2ccc(OCC#N)cc12` has an activation of 8.86%. `CCOc1ccc(-c2nnc(NC(=O)CCCOc3cccc(C)c3)o2)cc1` was tested, and the activation was 7.1%. In the case of `CCOc1ccc(Cn2nnc(C(=O)NCCc3ccccc3)c2N)cc1`, the activation is reported as 821% (active). With `Cc1cc(C)c(NC(=S)N(C)C)c(C)c1` the activation was 42.1% (active). For `Oc1[nH]c2ccccc2c1N=Nc1ccc(F)cc1`, the activation was 109% (active). For `COc1ccc(-c2c(C#N)c(N)nc3sc(C(=O)c4ccccc4)c(N)c23)cc1`, the activation was -1.46%. Compound `C=CCNC(=S)NNC(=O)c1ccc(OCC(C)C)cc1` has an activation of 4.58%. For `CS(=O)(=O)N(CC(=O)N/N=C/c1ccco1)c1ccccc1Br`, the activation was 116% (active). With `COc1ccc(CNCc2cccc(Cl)c2)cc1` the activation was 4.73%. With `CCOC(=O)/C(=C\c1ccc(N2CCC(c3ccccc3)=N2)cc1)C(C)=O` the activation was 8.5%. Work on `c1ccc(-c2cnn3c(-c4ccccc4)c(-c4ccccc4)nc3n2)cc1` yielded an activation of 3.13%. Work on `Cc1cc(C=O)c(C)n1-c1ccc(Oc2ccc([N+](=O)[O-])cn2)cc1` yielded an activation of 4.85%. In the case of `c1ccc(Nc2nc3ccccc3n3cnnc23)cc1`, the activation is reported as 10.4%. Compound `O=C1C=C(NCc2ccco2)CC(c2ccc(Cl)cc2)C1` (stereo not given) has an activation of 4.86%. In the case of `N#C/C(=C/c1ccc(N2CCCCC2)o1)C(=O)Nc1ccc(Cl)cc1`, the activation is reported as 111% (active). `C/C(=N\NC(=O)c1cc2c(s1)CCC(C)C2)c1ccc[nH]1` (stereo not given) showed an activation of 5.66%. For `CC(=O)Oc1ccc(NC(=O)Cc2ccccc2)c(C(=O)O)c1`, the activation was 34.2% (active). With `N=c1n(Cc2ccccc2)c2ccccc2n1CC(O)c1ccco1` (stereo not given) the activation was 29.1% (active). With `N#CCCN(C(=O)c1ccco1)c1ccccc1` the activation was 4250% (active). `CN1CC=C2C(C#N)=C(N)C(C#N)(C#N)[C@H](c3cccc(Cl)c3)C2C1` (stereo not given in full) was tested, and the activation was 24.5% (active). In the case of `Cc1c(O)ccc(/C(Cc2ccc3ccccc3n2)=N\N)c1O`, the activation is reported as 9.3%. With `CCC12CN3CCN(CC(C3)/C1=N\NC(=O)Nc1ccccc1)C2` the activation was 4.76%. `CCOC(=O)C1(CCc2ccccc2)CCN(C(=O)c2occc2C)CC1` gave an activation of 9.68%. `Cc1ccc(Cn2c(Sc3nnc(C)s3)nc3c2c(=O)[nH]c(=O)n3C)cc1` was tested, and the activation was 108% (active). Compound `O=C1NC(c2cccc([N+](=O)[O-])c2)Oc2ccccc21` (stereo not given) has an activation of 10.3%. For `CC(=O)[C@H]1[C@H](C#N)C[C@H]2[C@@H]3CC=C4C[C@@H](O)CC[C@]4(C)[C@H]3CC[C@@]21C`, the activation was 45.3% (active). For `Cc1ccc(CN2CCN(Cc3ccc(-n4cccn4)cc3C)CC2CCO)cc1` (stereo not given), the activation was 108% (active). Compound `CN1C2CCC1/C(=C/c1cccn1C)C(=O)/C2=C\c1cccn1C` has an activation of 9.37%.
